Reference: publication PMC4935662 (Molecular pharmaceutics, 2016)

Legend:
[1] = cited from earlier work
[2] = single administration at 1.0 mmol/kg in rats; cited from earlier work
[3] = tested on: blood-brain barrier (BBB); experiment: In situ rat brain perfusion of Gd-DTPA, quantitative T1 mapping MRI; format: in vivo, Sprague-Dawley rats; conditions: Gd-DTPA 0.6 mmol/kg, brain-ventral
Method in brief: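 Adult male Sprague-Dawley rats (250–350 g). A 10-sec saline post-perfusion wash followed. Sacrificed animals underwent quantitative T1 mapping MRI at room temperature; R1 = 1/T1 was taken per brain region.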

[4] = tested on: blood-brain barrier (BBB); conditions: cited from earlier work

Compound: CC[C@@]1(O)C(=O)OCc2c1cc1n(c2=O)Cc2cc3ccccc3nc2-1 [CPT, camptothecin]
- time of conversion to the CPT-carboxylate form ([1]; phosphate-buffered saline solution containing 4% human plasma): 11 min
- pH below which the lactone group is stable ([1]; undergoes lactone hydrolysis to CPT-carboxylate at pH 7.4, no reference given): < 5.5

Compound: O=C([O-])CN(CCN(CC(=O)[O-])CC(=O)O)CCN(CC(=O)[O-])CC(=O)O.[Gd+3] [Gd-DTPA, gadolinium-diethylenetriaminepentaacetate]
- tolerability / organ toxicity [2]: well tolerated without any organ toxicity
- R1 values, Gd-DTPA in presence of HAV6 compared to Gd-DTPA and vehicle ([3]; HAV6 1.0 mM, olfactory bulb, hippocampus, cerebellum, deep-rostral, deep-caudal regions): more significantly increased R1 values
- R1 values, Gd-DTPA and vehicle compared to vehicle only ([3]; cortex, deep-caudal): increased R1 values

Compound: Ac-SHAVSS-NH2 [HAV6, Ac-SHAVSS-NH2]
- brain delivery of IRdye 800cw-PEG delivered 1 h after administration of peptide ([4]; 25 kDa IRdye 800cw-PEG): no enhancement of brain delivery
- duration of BBB opening ([4]; Balb/c mice): less than 1 h
